These results are taken from ChEMBL document CHEMBL4665773, “Structure activity relationship exploration of 5-hydroxy-2-(3-phenylpropyl)chromones as a unique 5-HT receptor antagonist scaffold” (Bioorg Med Chem Lett, 2020).

Molecules are shown by their SMILES.

The target of assay [1] is T1, 5-hydroxytryptamine receptor 2B (Homo sapiens, UniProt P41595). The assay can be described thus: Antagonist activity at 5HT2B receptor (unknown origin) by radioligand binding assay.
For assay [2], the target named is 5-hydroxytryptamine receptor 2A (Homo sapiens) (UniProt P28223). Description: Antagonist activity at 5HT2A receptor (unknown origin) at 10 uM by radioligand binding assay relative to control.
5-hydroxytryptamine receptor 2A (Homo sapiens), sequence (P28223 whole entry): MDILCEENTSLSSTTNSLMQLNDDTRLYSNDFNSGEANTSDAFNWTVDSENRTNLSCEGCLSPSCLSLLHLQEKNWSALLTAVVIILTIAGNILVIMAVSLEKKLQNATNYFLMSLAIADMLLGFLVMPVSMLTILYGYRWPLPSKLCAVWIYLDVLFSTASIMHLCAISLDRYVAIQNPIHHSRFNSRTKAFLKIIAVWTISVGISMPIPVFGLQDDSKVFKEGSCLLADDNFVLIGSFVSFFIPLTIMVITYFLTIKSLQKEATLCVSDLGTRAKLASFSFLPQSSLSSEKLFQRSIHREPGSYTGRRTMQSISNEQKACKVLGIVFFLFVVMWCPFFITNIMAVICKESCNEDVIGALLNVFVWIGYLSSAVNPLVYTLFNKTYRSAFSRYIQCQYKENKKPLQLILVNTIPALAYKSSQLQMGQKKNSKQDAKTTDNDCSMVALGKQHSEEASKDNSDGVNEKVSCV
For assay [3], the target named is T1, 5-hydroxytryptamine receptor 2B. Description: Antagonist activity at 5HT2B receptor (unknown origin) at 10 uM by radioligand binding assay relative to control.
The target in assay [4] is T2, 5-hydroxytryptamine receptor 2C (Homo sapiens) (UniProt P28335).
T2 sequence (whole entry): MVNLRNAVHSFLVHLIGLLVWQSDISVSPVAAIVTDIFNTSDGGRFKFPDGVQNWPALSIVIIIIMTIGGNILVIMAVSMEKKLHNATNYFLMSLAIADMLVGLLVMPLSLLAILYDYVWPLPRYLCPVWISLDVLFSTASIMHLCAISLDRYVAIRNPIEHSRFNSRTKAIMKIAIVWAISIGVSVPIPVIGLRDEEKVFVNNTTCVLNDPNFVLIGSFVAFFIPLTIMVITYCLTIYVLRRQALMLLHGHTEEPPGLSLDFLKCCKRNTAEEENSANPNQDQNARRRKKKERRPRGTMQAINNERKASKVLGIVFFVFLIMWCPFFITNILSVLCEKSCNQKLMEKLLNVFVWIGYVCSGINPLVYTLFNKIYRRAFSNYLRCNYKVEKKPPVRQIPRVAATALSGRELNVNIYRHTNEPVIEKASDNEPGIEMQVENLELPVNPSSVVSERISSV
The assay can be described thus: Antagonist activity at 5HT2C receptor (unknown origin) 10 uM by radioligand binding assay relative to control.

Assay [5] concerns the target T3, 5-hydroxytryptamine receptor 2C (Homo sapiens, UniProt P28335).
T3 sequence (P28335 whole entry): T2 sequence (whole entry)
Description: Antagonist activity at 5HT2C receptor (unknown origin) by radioligand binding assay.

Assay [6] concerns the target T1, 5-hydroxytryptamine receptor 2B. Description: Agonist activity at 5-HT2B receptor (unknown origin) by calcium mobilization assay. It counts as functional.
For assay [7] the target is unchanged. Description: Antagonist activity at 5-HT2B receptor (unknown origin) assessed as inhibition of 5HT-indued response by calcium mobilization assay. It counts as functional. In outline: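 Antagonist mode of the 5-HT2B calcium mobilization assay: 5-HT at 1.6 nM was challenged with various concentrations of test compound. Inhibition is expressed as pIC50.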
(In general: Calcium assays in cells follow changes in intracellular calcium, usually with a dye or a luminescent sensor.)

Assay [8] has the same target. The assay can be described thus: Agonist activity at 5-HT2B receptor (unknown origin) assessed as maximal response at 10 uM by calcium mobilization assay relative to 3 nM 5-HT. The class given is functional. The method in brief: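 Calcium mobilization read-out of agonism at 5-HT2B, with 5-HT as the reference agonist. Potency is expressed as pEC50. Maximal response to test compound at 10 μM is expressed relative to the maximal response to 5-HT at 3.0 nM.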

T1 sequence (P41595 whole entry): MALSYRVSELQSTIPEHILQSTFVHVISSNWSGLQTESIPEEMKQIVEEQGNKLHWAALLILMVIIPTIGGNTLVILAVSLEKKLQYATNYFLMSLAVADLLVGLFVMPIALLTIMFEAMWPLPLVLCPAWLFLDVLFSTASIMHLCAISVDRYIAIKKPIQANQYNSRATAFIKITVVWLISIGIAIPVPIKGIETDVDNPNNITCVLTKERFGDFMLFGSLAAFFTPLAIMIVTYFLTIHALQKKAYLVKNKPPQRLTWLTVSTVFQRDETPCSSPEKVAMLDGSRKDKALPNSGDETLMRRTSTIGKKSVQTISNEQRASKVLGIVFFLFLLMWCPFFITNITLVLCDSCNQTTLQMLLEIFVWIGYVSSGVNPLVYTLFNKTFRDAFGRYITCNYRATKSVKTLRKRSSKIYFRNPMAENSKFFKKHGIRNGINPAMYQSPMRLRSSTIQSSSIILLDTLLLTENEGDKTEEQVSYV

`O=c1cc(CCCc2ccc(Cl)cc2)oc2cccc(O)c12` gave an inhibition constant Ki in assay [1] of 2510 nM. Also, the results for the inhibition in assay [2], in assay [3] (filed as antagonist) and in assay [4] were 9.3%, 50.4% and 35.8%, respectively.
For `O=c1cc(CCCc2cccc(Cl)c2)oc2cccc(O)c12`, the Ki in assay [1] was 2000 nM. Further, the inhibition in assay [2] was determined as 13.9%; in assay [3] (filed as antagonist), 61.7%; in assay [4] (filed as antagonist) it was 44.8%.
In the case of `Cc1cccc(CCCc2cc(=O)c3c(O)cccc3o2)c1`, the inhibitory constant (Ki) is 2000 nM in assay [1] and 3160 nM in assay [5]. In addition, the inhibition is 14.4% in assay [2], 57.7% in assay [3] (filed as antagonist) and 59.4% in assay [4] (filed as antagonist).
Regarding `COc1ccc(CCCc2cc(=O)c3c(O)cccc3o2)cc1`, the results for the inhibition in assay [2], in assay [3] (filed as antagonist) and in assay [4] (filed as antagonist) were -1.6%, 75.3% and 87.9%, respectively.
As for `O=c1cc(CCCc2ccc(OC(F)(F)F)cc2)oc2cccc(O)c12`, the inhibition in assay [2] is -5%; in assay [3] it was 35.3%; in assay [4], 32.6%.
Compound `N#Cc1cccc(CCCc2cc(=O)c3c(O)cccc3o2)c1` had a Ki in assay [1] of 79.4 nM. For the same compound, the half-maximal effective concentration (EC50) in assay [6] was 501 nM. Besides, the inhibition in assay [2] came out at 7.2%; in assay [3] (filed as antagonist) it was 91.1%; in assay [4] it was 15.5%. Moreover, the 50% inhibitory concentration (IC50) in assay [7] is 6310 nM. In addition, the Rmax in assay [8] is 12%.
On to `O=c1cc(CCCc2ccc(C(F)(F)F)cc2)oc2cccc(O)c12`, for which the affinity in assay [1], expressed as Ki, was 2510 nM. Besides, the inhibition worked out at 19.5% in assay [2], 50% in assay [3] (filed as antagonist) and 36% in assay [4].
Turning to `O=c1cc(CCCc2ccc(F)cc2)oc2cccc(O)c12`, the inhibition in assay [2] came to 14.2%; in assay [3] (filed as antagonist), 49.2%; in assay [4], 33.9%.
As for `Cc1ccc(CCCc2cc(=O)c3c(O)cccc3o2)cc1`, the Ki in assay [1] was 1580 nM; in assay [5], 3160 nM. Besides, the inhibition was 17.2% in assay [2], 50% in assay [3] (filed as antagonist) and 51.2% in assay [4] (filed as antagonist).
In assay [1], `O=c1cc(CCCc2cccc(F)c2)oc2cccc(O)c12` showed an inhibition constant Ki of 2510 nM. The inhibition in assay [2] came to 8.4%; in assay [3] (filed as antagonist) it was 52.7%; in assay [4] (filed as antagonist), 44.4%.
`O=c1cc(CCCc2cccc(C(F)(F)F)c2)oc2cccc(O)c12` gave an inhibition constant (Ki) in assay [1] of 1000 nM. For the same compound, the inhibition came to 8.7% in assay [2], 65.8% in assay [3] (filed as antagonist) and 43.5% in assay [4] (filed as antagonist).
Consider `COc1cccc(CCCc2cc(=O)c3c(O)cccc3o2)c1`, for which the inhibition worked out at 9.8% in assay [2], 69.3% in assay [3] (filed as antagonist) and 67.4% in assay [4] (filed as antagonist).

One may read the Ki as a dissociation constant, usually derived from enzyme kinetics or from competition with a known ligand. Low values mean a stronger hold on the target, high ones a looser hold on the target. As a reminder, the inhibition is the relative decrease from the control value, in per cent. As usually defined, the EC50 is the concentration giving half of the maximal effect. By IC50 is commonly meant the concentration that gives 50% inhibition.
